The M2OR odorant receptor database
Numbering of substitutions follows the chain as printed.

Each compound was assayed against T1, OR6C6 (Homo sapiens) (UniProt A6NF89). Settings: stereoisomer not certain.
T1 sequence (whole entry): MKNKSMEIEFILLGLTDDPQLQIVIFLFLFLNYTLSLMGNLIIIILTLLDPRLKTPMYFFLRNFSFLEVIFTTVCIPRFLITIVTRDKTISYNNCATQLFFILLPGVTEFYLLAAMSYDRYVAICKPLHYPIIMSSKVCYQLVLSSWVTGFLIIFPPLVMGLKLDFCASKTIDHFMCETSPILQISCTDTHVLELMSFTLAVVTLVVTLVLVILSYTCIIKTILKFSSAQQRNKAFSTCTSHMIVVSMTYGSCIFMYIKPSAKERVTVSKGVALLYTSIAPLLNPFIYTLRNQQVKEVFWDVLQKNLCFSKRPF
Summary of the method: (§1)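 Values were gathered from published papers (main text and supplementary material), with extra details requested from the original authors when needed, and checked for typos and inconsistencies. Each receptor–molecule pair is called responsive (active) if the original authors judged the measured signal statistically different from baseline, and non-responsive (inactive) otherwise. Assay methods varied by source, often transient mammalian cell-line luciferase assays. Recorded details include cell line, G-protein, co-transfected protein and tags.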

SMILES	odorant receptor agonist call
CCC(S)C(C)CO (stereo not drawn)	inactive
CC(=O)c1c(C)c([N+](=O)[O-])c(C(C)(C)C)c([N+](=O)[O-])c1C	inactive
CC1CCCCCCCCCCCCC(=O)C1 (stereo not drawn)	inactive
CCCCCCC=CCCC=O	inactive
Cc1cnc(C)c(C)n1	inactive
CC1=C(O)C(=O)C(C)O1 (stereo not drawn)	inactive
CCC1OC(C)=C(O)C1=O (stereo not drawn)	inactive
CC1=NC(C)C(C)S1 (stereo not drawn)	inactive
CCCCCC(S)C(C)CO (stereo not drawn)	inactive
CCCCCC(=O)C(C)C(C)=O (stereo not drawn)	inactive
CCC1OC(=O)C(O)=C1C (stereo not drawn)	inactive
CCCC(S)CCOC(C)=O (stereo not drawn)	inactive
CC(CO)CS (stereo not drawn)	inactive
CC1=C(O)C(=O)OC1C (stereo not drawn)	inactive
CCCCC(S)C(C)CO (stereo not drawn)	inactive

What follows are compounds tested on T2, OR6C6 M6I. Settings: stereoisomer not certain.
T2 sequence (whole entry): T1 sequence (whole entry) with M6I
Summary of the method: as §1

SMILES	odorant receptor agonist call
CCCCCCC=CCCC=O	inactive
Cc1cnc(C)c(C)n1	inactive
CC1=C(O)C(=O)C(C)O1 (stereo not drawn)	inactive
CCC1OC(C)=C(O)C1=O (stereo not drawn)	inactive
CC1=NC(C)C(C)S1 (stereo not drawn)	inactive
CCC1OC(=O)C(O)=C1C (stereo not drawn)	inactive
CCCC(S)CCOC(C)=O (stereo not drawn)	inactive
CC1=C(O)C(=O)OC1C (stereo not drawn)	inactive
